Consider 13 compounds from ChEMBL document CHEMBL1147591, “A novel class of apical sodium-dependent bile acid transporter inhibitors: the amphiphilic 4-oxo-1-phenyl-1,4-dihydroquinoline derivatives” (Bioorg Med Chem Lett, 2004).

Test [1] concerns Ileal sodium/bile acid cotransporter (hamster). Nature of the test: Inhibition of ASBT as [3H]taurocholate uptake in hamster ileal ring at 30 ug/mL. The note with it: Syrian hamster.
A short description of test [2]: Ratio between total non HDL-cholesterol and HDL-cholesterol in hamster at a dose of 30.0 mg/kg. The test is classed as functional. The procedure, abridged:
(§1)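 Chow-fed male Syrian golden hamsters were dosed by oral gavage in 0.5% carboxymethylcellulose each evening for 14 consecutive days, with free access to chow and water. Animals were weighed daily and killed the morning after the 14th dose. Serum lipoprotein cholesterol profiles were measured, and the ratio of non-HDL (VLDL plus LDL) cholesterol to HDL-cholesterol was calculated.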

Test [3] relates to Cricetinae gen. sp. In words: Evaluated for total serum cholesterol in hamster at a dose of 3.0 mg/kg. Format: functional, Cricetulus griseus. The gist of the method: (§2)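 Chow-fed male Syrian golden hamsters dosed orally by gavage in 0.5% carboxymethylcellulose vehicle once daily in the evening for 14 consecutive days at 0.3, 1, 3, 10, 30 or 100 mg/kg/day. Chow and water were given freely and animals weighed daily. They were sacrificed the morning after the 14th dose. Serum was assayed for triglycerides, total cholesterol and lipoprotein cholesterol (VLDL+LDL, HDL).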

The subject of test [4] is Cricetinae gen. sp. In words: Evaluated for total HDL-cholesterol in hamster at a dose of 0.3 mg/kg. Format: functional. The procedure, abridged: as §2
The subject of test [5] is Mesocricetus auratus. Nature of the test: Evaluated for total triglycerides in hamster at a dose of 100.0 mg/kg.
For test [6], the system named is Cricetinae gen. sp. In words: Evaluated for total HDL-cholesterol in hamster at a dose of 100.0 mg/kg. The test is classed as functional. The gist of the method:
as §2

Test [7] deals with Cricetinae gen. sp. Nature of the test: Evaluated for total HDL-cholesterol in hamster at a dose of 3.0 mg/kg. Format: functional. The gist of the method: as §2
Test [8] has as its system Cricetinae gen. sp. In words: Evaluated for total HDL-cholesterol in hamster at a dose of 1.0 mg/kg. The test is classed as functional. The procedure, abridged:
as §2

In test [9] the test system is Cricetinae gen. sp. Nature of the test: Evaluated for total HDL-cholesterol in hamster at a dose of 10.0 mg/kg. The test is classed as functional. The procedure, abridged: as §2
The subject of test [10] is Cricetinae gen. sp. In words: Evaluated for total triglycerides in hamster at a dose of 1.0 mg/kg. Format: functional, Cricetulus griseus. The gist of the method:
as §2

Test [11] deals with Cricetinae gen. sp. Nature of the test: Evaluated for total serum cholesterol in hamster at a dose of 10.0 mg/kg. The test is classed as functional, Cricetulus griseus. The procedure, abridged:
as §2

Test [12] concerns Cricetinae gen. sp. Nature of the test: Evaluated for total triglycerides in hamster at a dose of 10.0 mg/kg. The test is classed as functional, Cricetulus griseus. The procedure, abridged: as §2
The test system of test [13] is Cricetinae gen. sp. Nature of the test: Evaluated for total non HDL- cholesterol in hamster at a dose of 30.0 mg/kg. Format: functional. The procedure, abridged:
as §2

Test [14] in a line: Ratio between total non HDL-cholesterol and HDL-cholesterol in hamster at a dose of 0.3 mg/kg. The test is classed as functional. The procedure, abridged: as §1
Test [15] concerns Cricetinae gen. sp. In words: Evaluated for total HDL-cholesterol in hamster at a dose of 30.0 mg/kg. The test is classed as functional. The gist of the method: as §2
The test system of test [16] is Cricetinae gen. sp. Nature of the test: Evaluated for total non HDL- cholesterol in hamster at a dose of 1.0 mg/kg. The test is classed as functional. The gist of the method: as §2
Test [17] has as its system Cricetinae gen. sp. Nature of the test: Evaluated for total triglycerides in hamster at a dose of 0.3 mg/kg. Format: functional, Cricetulus griseus. The gist of the method: as §2
A short description of test [18]: Ratio between total non HDL-cholesterol and HDL-cholesterol in hamster at a dose of 1.0 mg/kg. The test is classed as functional. The procedure, abridged: as §1
Test [19] concerns Cricetinae gen. sp. Nature of the test: Evaluated for total serum cholesterol in hamster at a dose of 0.3 mg/kg. Format: functional. The procedure, abridged: as §2
The nature of test [20]: Ratio between total non HDL-cholesterol and HDL-cholesterol in hamster at a dose of 100.0 mg/kg. Format: functional. The gist of the method: as §1
Test [21] concerns Cricetinae gen. sp. In words: Evaluated for total triglycerides in hamster at a dose of 30.0 mg/kg. Format: functional, Cricetulus griseus. The procedure, abridged: as §2
For test [22], the system named is Cricetinae gen. sp. In words: Evaluated for total non HDL- cholesterol in hamster at a dose of 100.0 mg/kg. The test is classed as functional. The procedure, abridged: as §2
The subject of test [23] is Cricetinae gen. sp. Nature of the test: Evaluated for total non HDL- cholesterol in hamster at a dose of 3.0 mg/kg. The test is classed as functional. The procedure, abridged:
as §2

Test [24] deals with Cricetinae gen. sp. In words: Evaluated for total serum cholesterol in hamster at a dose of 1.0 mg/kg. The test is classed as functional, Cricetulus griseus. The procedure, abridged:
as §2

Test [25] has as its system Cricetinae gen. sp. Nature of the test: Evaluated for total triglycerides in hamster at a dose of 3.0 mg/kg. The test is classed as functional, Cricetulus griseus. The procedure, abridged:
as §2

In test [26] the test system is Mesocricetus auratus. Nature of the test: Evaluated for total non HDL- cholesterol in hamster at a dose of 10.0 mg/kg.
Test [27] concerns Cricetinae gen. sp. Nature of the test: Evaluated for total serum cholesterol in hamster at a dose of 30.0 mg/kg. Format: functional. The gist of the method: as §2
Test [28] in a line: Ratio between total non HDL-cholesterol and HDL-cholesterol in hamster at a dose of 10.0 mg/kg. Format: functional. The gist of the method:
as §1

Test [29] deals with Cricetinae gen. sp. In words: Evaluated for total non HDL- cholesterol in hamster at a dose of 0.3 mg/kg. Format: functional. The gist of the method:
as §2

Test [30] in a line: Ratio between total non HDL-cholesterol and HDL-cholesterol in hamster at a dose of 3.0 mg/kg. The test is classed as functional. The procedure, abridged: as §1
Test [31] concerns Cricetinae gen. sp. In words: Evaluated for total serum cholesterol in hamster at a dose of 100.0 mg/kg. The test is classed as functional, Cricetulus griseus. The gist of the method:
as §2

SMILES strings stand for the structures.

Broadly, the inhibition is the share of the control response that was lost under treatment. Read a high inhibition as a response far below the control. As for `CCN(C(=O)c1cn(-c2cc(OC)cc(OCCCCCC[N+]34CCN(CC3)CC4)c2)c2cc(OC)ccc2c1=O)c1cc(F)cc(F)c1`, in [1], 30 µg/mL produced 83% inhibition.
On the same count and under the same terms, with `CCN(C(=O)c1cn(-c2cc(OC)cc(OC)c2)c2cc(OCCCC[N+]34CCN(CC3)CC4)ccc2c1=O)c1cc(F)cc(F)c1` the figure was 24%.
The same measure, in the same setting: for `CCN(C(=O)c1cn(-c2ccc(OCc3ccc(C[N+]45CCN(CC4)CC5)cc3)cc2)c2cc(OC)ccc2c1=O)c1cc(F)cc(F)c1` the value was 41%; for `CCN(C(=O)c1cn(-c2cc(OC)cc(OC)c2)c2cc(OCCCCC[N+]34CCN(CC3)CC4)ccc2c1=O)c1cc(F)cc(F)c1`, 67%.
The same measure, in the same setting: for `CCN(C(=O)c1cn(-c2cc(OC)cc(OC)c2)c2cc(OCc3ccc(C[N+]45CCN(CC4)CC5)cc3)ccc2c1=O)c1cc(F)cc(F)c1` the value was 71%.
Turning to `CCN(C(=O)c1cn(-c2cc(OC)cc(OC)c2)c2cc(OCCCCCC[N+]34CCN(CC3)CC4)ccc2c1=O)c1cc(F)cc(F)c1`, the inhibition at 30 µg/mL in [1] was found to be 88%.
The same measure, in the same setting: for `CCN(C(=O)c1cn(-c2cc(OC)cc(OC)c2)c2cc(OC)ccc2c1=O)c1cc(F)cc(F)c1` the value was 64%; for `CCN(C(=O)c1cn(-c2cc(OC)cc(OCCCCCCCC[N+]34CCN(CC3)CC4)c2)c2cc(OC)ccc2c1=O)c1cc(F)cc(F)c1`, 83%.
Still for that read-out and setting: with `CCN(C(=O)c1cn(-c2cc(OC)cc(OC)c2)c2cc(OCCCCCCCC[N+]34CCN(CC3)CC4)ccc2c1=O)c1cc(F)cc(F)c1` the figure was 94%.
Same read-out and setting: for `CCN(C(=O)c1cn(-c2cc(OC)cc(OCCCCCCC[N+]34CCN(CC3)CC4)c2)c2cc(OC)ccc2c1=O)c1cc(F)cc(F)c1` the value was 86%.
For `CCN(C(=O)c1cn(-c2cc(OC)cc(OCc3ccc(C[N+]45CCN(CC4)CC5)cc3)c2)c2cc(OC)ccc2c1=O)c1cc(F)cc(F)c1`, the inhibition at 30 µg/mL in [1] is 71%.
Turning to `CCN(C(=O)c1cn(-c2cc(OC)cc(OC)c2)c2cc(OCCCCCCC[N+]34CCN(CC3)CC4)ccc2c1=O)c1cc(F)cc(F)c1.[Br-]`, the Ratio in test [2] is listed as 1.3; in test [14] it was 0.9; in test [18] it was 1.1; in test [20], 0.9; in test [28], 1.1; in [30], 1.2. Further, the TC in the test with Cricetinae gen. sp. [3] worked out at 174.3 mg/dL; in the test with Cricetinae gen. sp. [11], 144.1 mg/dL; in the test with Cricetinae gen. sp. [19], 157.4 mg/dL; in the test on Cricetinae gen. sp. [24], 166.9 mg/dL; with Cricetinae gen. sp. [27], 142.8 mg/dL; in the test with Cricetinae gen. sp. [31], 118.9 mg/dL. Further, the inhibition at 30 µg/mL in test [1] came to 100%. Further, the HDL-C with Cricetinae gen. sp. [4] stood at 81.8 mg/dL; in the test with Cricetinae gen. sp. [6] it was 61.9 mg/dL; with Cricetinae gen. sp. [7] it was 80.2 mg/dL; with Cricetinae gen. sp. [8], 81.7 mg/dL; in the test with Cricetinae gen. sp. [9], 69.8 mg/dL; in the test on Cricetinae gen. sp. [15], 63.9 mg/dL. Besides, the TG in the test with Mesocricetus auratus [5] amounted to 217.7 mg/dL; in the test with Cricetinae gen. sp. [10], 249.3 mg/dL; in the test with Cricetinae gen. sp. [12], 217.6 mg/dL; with Cricetinae gen. sp. [17], 142.7 mg/dL; in the test on Cricetinae gen. sp. [21] it was 235 mg/dL; in the test with Cricetinae gen. sp. [25], 270.8 mg/dL. In addition, the Non-HDL-C in the test with Cricetinae gen. sp. [13] worked out at 78.9 mg/dL; with Cricetinae gen. sp. [16], 85.2 mg/dL; in the test with Cricetinae gen. sp. [22], 57 mg/dL; in the test on Cricetinae gen. sp. [23], 94.1 mg/dL; in the test on Mesocricetus auratus [26] it was 74.3 mg/dL; in the test on Cricetinae gen. sp. [29], 75.7 mg/dL.
For `CCN(C(=O)c1cn(-c2ccc(OC)cc2)c2cc(OC)ccc2c1=O)c1cc(F)cc(F)c1`, the inhibition at 30 µg/mL in [1] was 64%.
